Calls of active or inactive are those of the source. No cut-off for these calls is given here.
Tests used:
Type in all cases: functional, cell-based
SW480 = assay: Inhibition of serum-induced expression of cyclin D in human SW480 cells after 5 hrs
Method in brief: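 SW480 cells starved of serum overnight, then stimulated with serum for 5 h with or without a range of compound concentrations. Cyclin D1 level read by Western blot.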

HT-29 [1] = assay: Induction of PARP cleavage in human HT29 cells after 8 hrs
Method in brief: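 HT29 cells incubated 8 h with a range of compound concentrations. The 116 kDa PARP cleavage was detected by Western blot.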

HT-29 [2] = assay: Apoptosis induction in human HT29 cells after 24 hrs; conditions: HT-29, 24 h
Method in brief: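 HT29 cells seeded at 25 000/well and attached 24 h, then exposed for 24 h at 37 C to compound (0-1000 M, added from DMSO; final DMSO 0.5%, 1.0% at 600 µM). Cells harvested, stained with PI, and 10 000 events counted by flow cytometry. PI-negative cells scored as living and EC50 fitted from the curves. Mean of 3-4 independent experiments.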

HT-29 [3] = assay: Induction of DNA fragmentation in human HT29 cells after 48 hrs by Nicoletti assay
Method in brief: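 HT29 cells seeded 25 000/well, attached 24 h, then treated with compound for 48 h. Trypsinized, resuspended in Nicoletti buffer (0.1% Tx-100, 0.1% Na citrate, 50 g/mL PI), held overnight at 4 C. DNA content of nuclei measured by FACS to assess fragmentation.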

HT-29 [4] = assay: Effect on cell death in HT29 cells pretreated with GSH synthesis inhibitor BSO; conditions: Homo sapiens
Method in brief: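 HT29 cells seeded 25 000/well, attached 24 h; 200 µM BSO for 4 h at 37 C, washed, then medium with or without EtGSH (10 mM) 3 h, washed. Then compound in DMSO (final 0.5%) for 24 h at 37 C; cells harvested, stained with PI, 10 000 events by flow cytometry; PI-negative cells counted as living. Mean of four independent experiments, standard deviations.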

SMILES	Activity (SW480)	Activity (HT-29 [1])	EC50 (HT-29 [2]) [µM]	Activity (HT-29 [3])	Activity (HT-29 [4])
CC(=O)Oc1ccc(CO[N+](=O)[O-])cc1	Active	Active	9.3	–	–
CC(=O)Oc1ccccc1C(=O)Oc1cccc(CO[N+](=O)[O-])c1 [NCX-4016]	inactive	–	1000	–	–
CC(=O)Oc1ccc(CCl)cc1	Active	Active	8.7	Active	Active
CC(=O)Oc1ccccc1C(=O)Oc1ccc(CO[N+](=O)[O-])cc1	Active	Active	107	Active	Active
CC(=O)Oc1ccccc1C(=O)O [ASPIRIN]	–	–	> 1000	–	–
CC(=O)Oc1ccccc1C(=O)Oc1ccc(CCl)cc1	Active	Active	40.1	–	–
CC(=O)N[C@@H](C(=O)O)C(C)(C)SN=O	–	–	> 1000	–	–
CC(=O)Oc1ccccc1C(=O)Oc1cccc(CO)c1	–	–	> 1000	–	–
